Screening data: PubChem BioAssay, The Scripps Research Institute Molecular Screening Center
UHRF1 binding: human UHRF1 methylated DNA binding inhibitors | Q96T88 | UHRF1 binding to methylated oligo, TR-FRET | inhibition, % at 4.4 µM | 0.75% of 370,000 active | AID 687016; in the data active means inhibition above about 21%;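 further: UHRF1 SRA domain binding a hemimethylated CpG hairpin DNA probe; 0% = median of test compound wells and 100% = reference inhibitor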
TDP2 inh: TDP2 (human) inhibition, absorbance primary screen | O95551 | recombinant TDP2, T5PNP hydrolysis, p-nitrophenol absorbance 415 nm | inhibition, % at 12.8 µM | 0.34% of 370,000 active;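 active means inhibition above the mean of all tested compounds plus 3 SD, set per campaign, cut at about 25% in these data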;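 further: 0% = DMSO with enzyme and 100% = buffer with substrate but no TDP2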
Target sequence (O95551 whole entry, looked up): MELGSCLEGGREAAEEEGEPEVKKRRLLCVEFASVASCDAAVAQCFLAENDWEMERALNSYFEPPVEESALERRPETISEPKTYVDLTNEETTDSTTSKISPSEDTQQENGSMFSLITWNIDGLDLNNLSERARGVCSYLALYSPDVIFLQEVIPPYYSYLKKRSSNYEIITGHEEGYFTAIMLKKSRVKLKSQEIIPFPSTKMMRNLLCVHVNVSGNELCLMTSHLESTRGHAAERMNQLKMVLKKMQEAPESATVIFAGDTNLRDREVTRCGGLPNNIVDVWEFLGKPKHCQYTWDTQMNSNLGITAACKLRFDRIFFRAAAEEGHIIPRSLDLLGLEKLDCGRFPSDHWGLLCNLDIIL
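Evaluation: % inhibition relative to enzyme-containing and enzyme-free wells. Material: recombinant human TDP2. Benchmarks: enzyme-free and DMSO wells. Timing: enzyme reaction with compound for 2 h at 37 °C. Compound dosing: 12.8 µM only. Measured by: p-Nitrophenol epi absorbance. Reagent: T5PNP substrate at 5 mM, a TopII-DNA adduct mimic. Replication: single well per compound.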
MBD2 inh: inhibitors of human MBD2 binding to methylated oligonucleotide; 0.31% of 370,000 active; Q9UBB5; TR-FRET; inhibition, % at 4.4 µM; in the data active means inhibition above about 13%
LEDGF integ inh: blocks HIV-1 LEDGF/p75-dependent DNA integration; TR-FRET IN-LEDGF/p75 DNA integration, Eu/Cy5; inhibition, % at 3.7 µM; 0.64% of 370,000 active; AID 743269;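 active means inhibition above the screen-wide mean plus 3 SD, cut at about 13% in these data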;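 further: signal is the Cy5 over europium emission ratio at 671 and 618 nm; 0% = plate median of compound wells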
IN multimer act: counter-screen for LEDGF/p75 integration inhibitors: HIV-1 integrase multimerization activators; shares compounds with LEDGF integ inh; TR-FRET HIV-1 integrase multimerization, biochemical; activation, % at 7.7 µM; 17% of 2,000 active; AID 1053131; in the data active means activation above about 8.9%
TRFRET interf: optically interferes with TR-FRET readout in LEDGF counter-screen | shares compounds with LEDGF integ inh | TR-FRET optical interference counterscreen, HIV-1 IN multimerization | inhibition, % at 7.7 µM | 2,000 tested, under 10 active | AID 1053135;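 active means inhibition above the mean over all tested compounds plus 3 SD, which no compound reached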;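 further: 0% = integrase with antibodies and DMSO and 100% = antibodies without integrase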
LEDGF integ conf: confirmation of HIV-1 LEDGF/p75-dependent integration inhibitors; shares compounds with LEDGF integ inh; TR-FRET LEDGF/p75-dependent HIV-1 integration, biochemical; inhibition, % at 3.7 µM; 36% of 2,000 active; in the data active means inhibition above about 14%
The depositor's hits bear a star; . = no result given. Shown are actives, neighbours in structure and some others; about 1.6% of the full set was active somewhere.

SMILES | UHRF1 binding | TDP2 inh | MBD2 inh | LEDGF integ inh | IN multimer act | TRFRET interf | LEDGF integ conf
CNc1ccc(Br)cc(C(=O)/C=C/c2ccc(OC)cc2)c1=O | 12 | -7 | 8 | 30* | 3 | -16 | 27*
C[C@@H]1CN([C@H](C)CO)S(=O)(=O)c2ccc(C#Cc3ccccc3)cc2O[C@@H]1CN(C)C(=O)CN(C)C | -2 | 2 | 3 | -5 | . | . | .
Cc1ccc(NC(=O)CN(c2ccccc2F)S(C)(=O)=O)cc1 | 1 | -6 | 4 | 21* | -2 | 12 | -4
CCCCSc1nc2c(cc1C#N)CCC2 | -5 | 8 | -6 | 1 | . | . | .
COCCNC(=S)N(C)[C@H]1C[C@H]2c3[nH]c4cccc(-c5ccccc5)c4c3CCN2C(=O)[C@H]1[C@H](C)O | -1 | -9 | 3 | 0 | . | . | .
CC1(C(=O)NC2CCCCC2)CCC(=O)N1Cc1cccnc1 (configuration not stated) | 0 | -4 | -1 | 0 | . | . | .
CN1[C@@H](Cc2ccccc2)COc2cccc(F)c2S1(=O)=O | -3 | -2 | -8 | -1 | . | . | .
COC(=O)[C@]12C[C@H](CC(=O)N3CCCCC3)C(=O)N(Cc3ccccc3)C1=C[C@H](COCc1ccccc1)O[C@@H]2C | -2 | 7 | -7 | 3 | . | . | .
COC1=C(NCc2ccc3c(c2)OCO3)C(=O)C(OC)=C(NCc2ccc3c(c2)OCO3)C1=O | -6 | 5 | -1 | 13* | -1 | 4 | 1
CC(C)c1cc(C(C)C)c(S(=O)(=O)N2CCCC(C(=O)NCc3cccs3)C2)c(C(C)C)c1 (configuration not stated) | -1 | -10 | -2 | -6 | . | . | .
O=c1oc(/C=C/c2ccco2)nc2sc3c(c12)CCC3 | 40* | 0 | 12 | 25* | 1 | -4 | 2
Cc1cc(C)n2nc(-c3ccsc3-n3c(C)ccc3C)cc2n1 | 0 | -2 | 0 | 24* | 4 | -21 | 20*
CC1(C(=O)NS(=O)(=O)C2CC2)CCN(C(=O)COc2ccc(Cl)cc2Cl)C1 (configuration not stated) | 2 | -3 | 1 | 14* | -2 | 10 | 1
COc1ccc(CN(C)C(=O)c2cc(S(=O)(=O)NCc3ccccc3)ccc2C)c(OC)c1 | -1 | -8 | 6 | 4 | . | . | .
CCCCC[C@@H](C)N1C[C@H](COCc2ccccc2)Oc2cc(N3CC[C@H](N(C)C)C3)ccc2S1(=O)=O | 0 | -10 | -3 | 16* | 0 | -2 | -2
COC(=O)C1=C(C)N(CCCC(=O)O)C(=O)NC1c1cc2c(cc1[N+](=O)[O-])OCO2 (configuration not stated) | 14 | 1 | 2 | 27* | 26* | -94 | 48*
CCCCCN1CCCCC(NC(=O)C(C)(C)C)C1=O (configuration not stated) | -1 | -15 | 4 | 0 | . | . | .
CN1/C(=C\C=C2/SC(=S)NC2=O)C(C)(C)c2ccccc21 | -21 | 2 | -17 | -1 | . | . | .
COc1ccc(N2CCN(CCNS(=O)(=O)c3cccs3)CC2)cc1 | 1 | 4 | 2 | -2 | . | . | .
O=C(Cn1nnc2ccccc2c1=O)NCCc1ccccc1 | 3 | -1 | -1 | 4 | . | . | .
Cc1ccc(C(=O)NC(=S)Nc2ccc(N3CCOCC3)cc2)cc1C | 2 | -17 | 0 | 1 | . | . | .
C[C@@H]1CCN(C2CC2)S(=O)(=O)c2c(cccc2N2CCC[C@@H]2CO)O1 | -4 | -5 | 0 | 4 | . | . | .
O=C(O)CC(CCc1ccccc1)OC1OC(CO)C(O)C(O)C1O (configuration not stated) | 15 | 5 | 12 | 85* | 87* | -441 | 92*
CCCOc1ccc(C2=NNC(=O)CC2)cc1 | -4 | -2 | -4 | -2 | . | . | .
Cc1ccc(/C=C2\CCOC2=O)cc1 | -2 | -6 | -7 | -7 | . | . | .
SMILES | UHRF1 binding | TDP2 inh | MBD2 inh | LEDGF integ inh | IN multimer act | TRFRET interf | LEDGF integ conf
COC(=O)[C@]12CCCCC=C1N(Cc1ccc(OC)cc1)C(=O)[C@@H]2CC(=O)NCc1ccc(C)o1 | 0 | 0 | 1 | -1 | . | . | .
CC(=O)NN1C(=O)c2ccccc2NC1c1ccoc1 (configuration not stated) | 0 | -5 | 3 | 4 | . | . | .
CCOC(=O)N1CCN(C(=O)COc2ccc(S(=O)(=O)NC3CCCCC3)cc2C)CC1 | -1 | 4 | -8 | 16* | 2 | -7 | -2
COCCCNc1nc(SCc2ccccc2)nc2sc3c(c12)CCC3 | 0 | 5 | -4 | 14* | 2 | -10 | -2
C[C@@H](CO)N(CCc1cn(Cc2ccccc2)nn1)S(=O)(=O)c1ccccc1Br | 0 | 7 | 0 | -2 | . | . | .
O=S(=O)(Nc1ccc(Cc2ccncc2)cc1)N1CCCC1 | -1 | 9 | -1 | 25* | 1 | -5 | 2
NC(=O)C1(c2ccccc2)CCC(=O)N1c1ccccc1 (configuration not stated) | 3 | 1 | 3 | 35* | 1 | -4 | -1
Oc1cc2c(cc1O)C1c3ccc(O)c(O)c3OCC1(O)C2 (configuration not stated) | 12 | -2 | 9 | 89* | 41* | -205 | 79*
COCCCC1CCN(C(=O)C2CCC(=O)N(CCCc3ccccc3)C2)CC1 (configuration not stated) | 2 | 4 | -3 | 20* | 2 | -6 | 2
CCc1ccc(N2C=C(C(=O)OC)C(c3cccc4ccccc34)C(C#N)=C2N)cc1 (configuration not stated) | 7 | -10 | 9 | 22* | 1 | -3 | 4
CCC(Sc1nc2ccccc2[nH]1)C(=O)Nc1cc(C)on1 (configuration not stated) | 2 | -3 | -1 | 29* | 0 | 0 | 3
C=CCN(CC=C)C(=S)NC(=O)c1ccc(C)c(Br)c1 | 0 | 16 | -1 | 25* | 0 | 1 | 33*
COCCN=C1Sc2ccccc2[C@@H]2C[C@H]3[C@H](CON3C)CN12 | -2 | -4 | -3 | 1 | . | . | .
O=C(NC(=S)N(CCc1ccccc1)CCc1ccccc1)c1ccco1 | -5 | 3 | 1 | 15* | -2 | 8 | 20*
CCn1c(NC(=O)c2ccccc2)nc2ccccc21 | 0 | 3 | 4 | 7 | . | . | .
O=C1CC(Nc2ccc(N3CCOCC3)cc2)C(=O)N1c1ccccc1F (configuration not stated) | -4 | 10 | -7 | 15* | 1 | -7 | 0
Cc1cc(C)nc(NS(=O)(=O)c2ccc(NC(=O)C3(c4ccc([N+](=O)[O-])cc4)CCCC3)cc2)n1 | 2 | 16 | -1 | 2 | . | . | .
COc1cccc(C2/C(=C(/O)c3ccccc3)C(=O)C(=O)N2Cc2ccco2)c1 (configuration not stated) | 0 | -10 | -3 | -7 | . | . | .
CS(=O)(=O)N(CC(=O)N1CCN(c2cccc(Cl)c2)CC1)c1cccc(F)c1 | -2 | 5 | 0 | 24* | 0 | -1 | -6
